Assay results from different studies.
Lines come from different studies, so protocols differ.
Target: Broad substrate specificity ATP-binding cassette transporter ABCG2 (ABCG2, Homo sapiens, UniProt Q9UNQ0)
Residues used in one study (Q9UNQ0 1-655): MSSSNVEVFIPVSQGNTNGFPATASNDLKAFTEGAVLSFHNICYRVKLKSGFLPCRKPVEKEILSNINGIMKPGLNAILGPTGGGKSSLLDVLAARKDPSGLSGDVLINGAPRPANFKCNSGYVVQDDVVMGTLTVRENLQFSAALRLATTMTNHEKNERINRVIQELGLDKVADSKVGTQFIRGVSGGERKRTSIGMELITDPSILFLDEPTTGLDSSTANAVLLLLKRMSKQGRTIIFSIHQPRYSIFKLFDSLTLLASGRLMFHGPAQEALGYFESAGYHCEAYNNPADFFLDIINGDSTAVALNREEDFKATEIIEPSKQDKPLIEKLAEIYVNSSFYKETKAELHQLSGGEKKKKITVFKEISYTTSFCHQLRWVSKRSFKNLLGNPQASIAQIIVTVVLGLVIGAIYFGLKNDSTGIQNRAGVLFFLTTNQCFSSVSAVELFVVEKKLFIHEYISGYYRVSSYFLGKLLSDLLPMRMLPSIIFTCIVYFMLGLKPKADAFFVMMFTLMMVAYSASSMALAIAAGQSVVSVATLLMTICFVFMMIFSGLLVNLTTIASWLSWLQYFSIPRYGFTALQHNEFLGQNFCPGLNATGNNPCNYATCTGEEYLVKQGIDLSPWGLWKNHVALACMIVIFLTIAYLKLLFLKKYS

| Compound | test | test system | setting | measurement | value |
| --- | --- | --- | --- | --- | --- |
| CN(C(=O)n1cnc(-c2ccc[n+]([O-])c2)c1)C1CCCCC1 | transporter uptake, inhibitor | MDCK-II | 10 µg/mL | inhibition | 13% |
| C[C@@H](C(=O)N1Cc2c(-c3ccc(C(=O)N4CCCc5ccccc54)cc3)cnn2C[C@@H]1C)c1ccccc1 | – | dog, MDCK-MDR1 | – | Papp B→A | 13.3 ×10⁻⁶ cm/s |
| CN(CCC(=O)O)C(=O)c1ccc2c(c1)CC[C@@H]1[C@@H]2CC[C@]2(C)C(c3cncc(F)c3)=CC[C@@H]12 | transporter uptake, inhibitor | – | – | IC50 | 7.6 µM |
| CC(C)[C@H]1Cn2ncc(-c3ccc(C(=O)N4CCCc5ccccc54)cc3)c2CN1C(=O)Cc1ccccc1 | – | dog, MDCK-MDR1 | – | Papp B→A | 11.9 ×10⁻⁶ cm/s |
| C/C(O)=C(\C#N)C(=O)Nc1ccc(C(F)(F)F)cc1 | – | Caco-2 | 1 µM, 2 h, pH 7.4 | Papp A→B | 5.51 ×10⁻⁶ cm/s |
| N#C/C(=C/c1cc(Cl)cc(Cl)c1)c1cccnc1 | ligand displacement | – | 10 µM | inhibition | ~55% |
| C=C[C@@H]1C[C@]1(NC(=O)[C@@H]1C[C@@H]2CN1C(=O)[C@H](C(C)(C)C)NC(=O)O[C@@H]1C[C@H]1CCCCCc1nc3ccc(OC)cc3nc1O2)C(=O)NS(=O)(=O)C1CC1 | transporter uptake, inhibitor | – | cell membranes | Ki | 4 µM |
| O=c1cc(-c2ccccc2)oc2cc(O)cc(O)c12 | transporter uptake, inhibitor | Caco-2 | 100 µM, 2 h | inhibition | 92% |
| CC(=O)c1cc(C(=O)N[C@@H](C)Cn2ccc(-c3ccc(C#N)c(Cl)c3)n2)[nH]n1 | transporter uptake, inhibitor | – | cell membranes | Ki | 0.56 µM |
| O=C(O)CSc1nnc(Br)n1-c1ccc(C2CC2)c2ccccc12 | transporter uptake, inhibitor | Caco-2 | 3 µM, 2 h | inhibition | 18% |
